High-throughput results (PubChem BioAssay)
esBAF inh: SWI/SNF esBAF complex inhibition. reporter increase, % at 12.5 µM. mouse ES cells, Bmi1-luciferase knock-in reporter, 24 h; 100% = twice the neutral-well signal. AID 602393. hit rate 2% among 350,000; in the data active = activation above about 40%; inconclusive = no clear call, values can overlap the other calls;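 note: a rise in the Bmi1 reporter signal indicates esBAF inhibition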
ASAP1 inh: ASAP1 ArfGAP inhibition; inhibition, % at 16.5 µM; hit rate 0.19% among 360,000; ASAP1-stimulated ARF1 GTP hydrolysis, GDP FP detection; Q9ULH1; in the data active = inhibition above about 25%
Target sequence (Q9ULH1 325-724 limits assumed): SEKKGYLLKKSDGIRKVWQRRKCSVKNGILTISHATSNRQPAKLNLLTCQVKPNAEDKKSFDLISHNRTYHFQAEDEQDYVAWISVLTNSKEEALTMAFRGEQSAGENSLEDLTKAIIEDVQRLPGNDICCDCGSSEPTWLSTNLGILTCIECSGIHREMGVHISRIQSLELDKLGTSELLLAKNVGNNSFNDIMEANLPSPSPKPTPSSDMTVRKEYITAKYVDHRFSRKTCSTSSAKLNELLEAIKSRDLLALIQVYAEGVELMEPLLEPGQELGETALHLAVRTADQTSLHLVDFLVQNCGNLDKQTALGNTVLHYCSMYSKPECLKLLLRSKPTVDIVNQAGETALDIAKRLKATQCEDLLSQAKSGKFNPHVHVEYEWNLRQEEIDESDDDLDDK
ARFGAP1 inh: inhibitors of rat ARFGAP1 | Q62848 | Arfgap1-stimulated ARF1 GTP hydrolysis, GDP FP detection | inhibition, % at 16.5 µM | hit rate 0.26% among 360,000 | AID 651572;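 active = inhibition above a per-plate limit, mean inhibition of low control wells plus 3 SD, cut at about 25% in these data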
Target sequence (Q62848 1-136 limits assumed): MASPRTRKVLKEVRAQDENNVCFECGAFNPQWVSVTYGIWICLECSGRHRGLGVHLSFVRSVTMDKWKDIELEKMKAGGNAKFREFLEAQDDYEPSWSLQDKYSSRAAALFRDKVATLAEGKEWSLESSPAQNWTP
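System: truncated rat Arfgap1 GAP domain / Medium: HEPES-based buffer, pH 7.5 / Also added: N-terminally truncated human ARF1-GTP substrate / Incubation: enzyme reaction 120 min at 25 °C after 20 min preincubation / Measured by: FP of antibody-bound GDP Alexa 633 tracer, ex 620/em 688 nm / Replicates: singlicate, each compound tested once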
SMARCA2 activ: activators of SMARCA2 function. hit rate 1% among 370,000. MG213 cells, MMTV-luciferase reporter, dexamethasone, overnight. AID 652017. activation, % at 9.1 µM; in the data active = activation above about 7.8%
Ring1 derepress: de-represses Ring1 in mouse ESCs, confirming esBAF inhibition. shares compounds with esBAF inh. fold change at 33 µM. mouse ESC E14, Ring1 mRNA RT-qPCR fold change. 550 tested, under 10 active;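 active = Ring1 gene expression raised more than 2-fold over untreated cells in both replicates at either tested dose; inconclusive = only one replicate above 2-fold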;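 note: Ring1 transcript normalised to actin housekeeping signal by TaqMan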
Fgf4 repress: represses Fgf4 in mouse ESCs, confirming esBAF inhibition; shares compounds with esBAF inh; Fgf4 expression fold change at 33 µM; hit rate 4% among 550; AID 743177; mouse ESC E14, Fgf4 mRNA qPCR fold change; hits give low values;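 active = Fgf4 expression under 0.8 fold of control in both repeat measurements at one or both tested doses; inconclusive = under 0.8 fold in just a single repeat measurement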;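 note: Fgf4 transcript normalised to actin in duplex TaqMan qPCR; cells exposed to compound for 24 h before lysis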
Bmi1 derepress: confirmation of esBAF inhibitors: Bmi1 de-repression in mouse ESCs | shares compounds with esBAF inh | mouse ESE14 ES cells, Bmi1 mRNA qPCR fold; hits give high values | fold change at 33 µM | 550 tested, under 10 active | AID 743180;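 active = Bmi1 expression fold change above 6 at either tested concentration, seen in replicate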;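 note: higher fold means more Bmi1 de-repression and stronger esBAF inhibition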
A549 tox SP: A549 cell cytotoxicity; AID 743188; shares compounds with esBAF inh; cell viability change % (negative = cytotoxic), % at 25 µM, hits read low; 550 tested, under 10 active; plate reader; call rule not given here
HepG2 cytotox SP: kills or reduces viability of HepG2 cells; shares compounds with esBAF inh; HepG2 cytotoxicity, plate reader; hits give low values; activity change, negative = inhibition, % at 25 µM; hit rate 4% among 550; AID 743189; in the data active = activity change below about -50%
HEK293 tox SP: HEK293 cell cytotoxicity at single point | hit rate 3% among 550 | shares compounds with esBAF inh | plate reader | activity change, negative = inhibition, % at 25 µM, hits read low; in the data active = activity change below about -38%, passing the limit was not always enough
Large screens that a line does not name were inactive (follow-up assays come after a bar, where shown). An excerpt weighted towards active compounds, which were near 2.6% of everything screened.

CC(C)c1ccc(CNc2ncccn2)cc1	esBAF inh 54.9 | Ring1 derepress inactive | Fgf4 repress inactive | Bmi1 derepress inactive | A549 tox SP inactive | HepG2 cytotox SP inactive | HEK293 tox SP inactive
COc1ccc(-c2csc(C(O)c3ccc(F)cc3)n2)cc1 (stereo not drawn)	esBAF inh 59.7 | Ring1 derepress inactive | Fgf4 repress inactive | Bmi1 derepress inactive | A549 tox SP inactive | HepG2 cytotox SP inactive | HEK293 tox SP inactive
O=C(NNC(=O)c1ccc(NC(=O)c2ccccc2)cc1)c1ccc(F)cc1	none
CC(=O)Nc1ccc2nc(C)n(Cc3ccc(Cl)cc3)c(=O)c2c1	esBAF inh 55 | Ring1 derepress inactive | Fgf4 repress inactive | Bmi1 derepress inactive | A549 tox SP inactive | HepG2 cytotox SP inactive | HEK293 tox SP inactive
Cc1nc(-c2ccc(Cl)cc2)sc1C1(C)CC(c2cccnc2)=NO1 (stereo not drawn)	esBAF inh 77 | Ring1 derepress inactive | Fgf4 repress inactive | Bmi1 derepress inactive | A549 tox SP inactive | HepG2 cytotox SP inactive | HEK293 tox SP inactive
COc1cc(SC)ccc1C(=O)NCC1CCCCC1	esBAF inh 65 | Ring1 derepress inactive | Fgf4 repress inactive | Bmi1 derepress inactive | A549 tox SP inactive | HepG2 cytotox SP inactive | HEK293 tox SP inactive
CCOC(=O)CN1C(=O)S/C(=C\c2ccc(-c3ccc(C(=O)O)c(Cl)c3)o2)C1=O	none
Cc1sc(NC(=O)C2CCCCC2C(=O)O)c(C(N)=O)c1-c1ccccc1 (stereo not drawn)	esBAF inh inconclusive
Cc1nc2c(c(N3CCOCC3)n1)OCC(=O)N2	none
COc1cccc(C(=O)c2cc3cc(Cl)ccc3[nH]2)c1	esBAF inh 78 | Ring1 derepress inactive | Fgf4 repress inconclusive | Bmi1 derepress inactive | A549 tox SP inactive | HepG2 cytotox SP inactive | HEK293 tox SP inactive
Cc1ccc(NC(=O)Nc2cccc(C)n2)c(C)c1	esBAF inh 56 | Ring1 derepress inactive | Fgf4 repress inactive | Bmi1 derepress inactive | A549 tox SP inactive | HepG2 cytotox SP inactive | HEK293 tox SP inactive
COc1ccc(C(=O)N=c2sc3ccccc3n2C)cc1OC	esBAF inh 73 | Ring1 derepress inactive | Fgf4 repress inactive | Bmi1 derepress inactive | A549 tox SP inactive | HepG2 cytotox SP inactive | HEK293 tox SP inactive
Cc1ccc(-c2cnc3c(c2)C(=O)N([C@H](C)CO)C[C@@H](C)[C@H](CN(C)C(=O)CN(C)C)O3)cc1	none (no result: ASAP1 inh, ARFGAP1 inh, SMARCA2 activ)
C=CCNc1oc(-c2ccc(OC)cc2)nc1C#N	esBAF inh 79 | Ring1 derepress inactive | Fgf4 repress inactive | Bmi1 derepress inactive | A549 tox SP inactive | HepG2 cytotox SP inactive | HEK293 tox SP inactive
CC1(C)C=Cc2cc(-c3coc4cc(O)cc(O)c4c3=O)cc(O)c2O1	esBAF inh 68 | Ring1 derepress inactive | Fgf4 repress inactive | Bmi1 derepress inactive | A549 tox SP inactive | HepG2 cytotox SP inactive | HEK293 tox SP inactive
O=C(NCC1OCCc2ccccc21)c1ccc(NC(=O)c2ccccc2Cl)cc1 (stereo not drawn)	none (no result: esBAF inh)
O=C(Nc1ccc(N2CCOCC2)cc1)c1ccc2ncsc2c1	none
COC(=O)C[C@@H]1CC[C@@H]2[C@H](COC[C@H](O)CN2CCC(F)(F)F)O1	none (no result: ASAP1 inh, ARFGAP1 inh, SMARCA2 activ)
C[C@H]1CN([C@@H](C)CO)C(=O)c2cccc(NC(=O)c3cnccn3)c2O[C@H]1CN(C)CC1CCCCC1	none (no result: ASAP1 inh, ARFGAP1 inh, SMARCA2 activ)
CC=Cc1ccc2n(c1=O)C[C@@H]1[C@@H](CO)[C@H](C(=O)NCC3CC3)[C@H]2N1CC1CCOCC1 (mixture of isomers)	none (no result: ASAP1 inh, ARFGAP1 inh, SMARCA2 activ)
COc1ccc(/C=C/C(=O)Oc2cccc(/C=N/NC(=O)Cc3ccc(Br)cc3)c2)cc1	esBAF inh 63 | Ring1 derepress inactive | Fgf4 repress inconclusive | Bmi1 derepress inactive | A549 tox SP inactive | HepG2 cytotox SP inactive | HEK293 tox SP inactive
CC(=O)Oc1ccc(-c2csc(Nc3ccc(Cl)cn3)n2)cc1	esBAF inh 58.8 | Ring1 derepress inactive | Fgf4 repress inactive | Bmi1 derepress inactive | A549 tox SP inactive | HepG2 cytotox SP inactive | HEK293 tox SP inactive
Cc1ccsc1C(=O)OCC(=O)Nc1nnc(-c2ccccc2)o1	none
CC(=O)Nc1ccc2c(c1)Cc1c(F)cccc1-2	esBAF inh 83 | Ring1 derepress inactive | Fgf4 repress inconclusive | Bmi1 derepress inactive | A549 tox SP inactive | HepG2 cytotox SP inactive | HEK293 tox SP inactive
CO[C@H]1CN(C)C(=O)c2ccc(NS(=O)(=O)c3cccc(C)c3)cc2OC[C@H](C)NC[C@H]1C	none (no result: ASAP1 inh, ARFGAP1 inh, SMARCA2 activ)
O=C(c1ccc(Cn2c(=S)[nH]c3ccc(N4CCOCC4)cc3c2=O)cc1)N1CCN(c2ccc(F)cc2)CC1	none (no result: esBAF inh)
Cc1ccccc1NC(=O)c1ccc2c(c1)N(C)CCS2	esBAF inh 79.5 | Ring1 derepress inactive | Fgf4 repress inactive | Bmi1 derepress inactive | A549 tox SP inactive | HepG2 cytotox SP inactive | HEK293 tox SP inactive
CCc1sc(C(=O)Nc2ccc3nc(C)sc3c2)cc1C	esBAF inh 80 | Ring1 derepress inactive | Fgf4 repress 0.61 | Bmi1 derepress inactive | A549 tox SP inactive | HepG2 cytotox SP inactive | HEK293 tox SP inactive
